Source: PubChem BioAssay
In the library only some 0.84% were active in any assay of this set; here they are far more common.
DDE Tn7 FP inh – inhibitors of Tn7 peptide binding to fibrin DD(E), primary screen, biochemical, fluorescence polarization, human fibrin, Tn7 probe; FP displacement of FITC-Tn7 peptide from fibrin DD(E); 0% = median of compound wells per plate; actives 0.13% (n = 370,000); AID 720508, 2013; inhibition, % at 8.3 µM;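 active = inhibition above the mean of compounds falling within the control limits plus 3 SD of them, cut at about 14% in these data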;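 note: 0% = plate median of compound wells and 100% = 10 µM Aha-Tn7 peptide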
Target sequence (P02675 whole entry, looked up): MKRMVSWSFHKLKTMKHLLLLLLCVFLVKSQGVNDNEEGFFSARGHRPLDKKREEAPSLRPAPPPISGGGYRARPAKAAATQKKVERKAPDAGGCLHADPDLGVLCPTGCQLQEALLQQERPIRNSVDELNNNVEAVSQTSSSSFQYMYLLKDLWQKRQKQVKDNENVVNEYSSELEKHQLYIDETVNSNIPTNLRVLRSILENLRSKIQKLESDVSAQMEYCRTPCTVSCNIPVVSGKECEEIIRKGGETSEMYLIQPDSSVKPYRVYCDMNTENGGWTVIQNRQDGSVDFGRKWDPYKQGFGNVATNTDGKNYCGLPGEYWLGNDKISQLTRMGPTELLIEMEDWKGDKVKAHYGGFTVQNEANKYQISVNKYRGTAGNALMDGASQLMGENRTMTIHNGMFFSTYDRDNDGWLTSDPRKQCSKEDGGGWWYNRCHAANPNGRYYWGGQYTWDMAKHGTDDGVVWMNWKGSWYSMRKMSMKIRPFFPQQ
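assay system = human clot-derived fibrin DD(E) complex | quantity = Fibrin-DD(E) at 2 µM final | timing = 10 min preincubation, 3 h with tracer, room temperature | signal = fluorescence polarization | measure = percent inhibition | benchmarks = high control wells with 10 µM unlabelled Aha-Tn7 peptide (full inhibition) | replicates = singlicate testing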
MT1-MMP act inh – blockers of MT1-MMP proenzyme processing, primary screen, HT1080 RFP-PRO-GFP cells, GFP/RFP fluorescence; GFP/RFP ratio change, % at 20 µM; actives 0.061% (n = 360,000); GFP/RFP ratio fluorescence, overnight; percent of plate control window, DMSO zero; Matrix metalloproteinase-14 (Homo sapiens), P50281;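 active = GFP/RFP ratio change of at least 30% with cell ATP level not reduced by more than half and red fluorescence within 50% of control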
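Compound: 20 µM single dose, 1% DMSO / System: HT1080 RFP-PRO-GFP cells / Controls: DMSO and RFP-L50D-GFP cell wells / Read-out basis: GFP/RFP fluorescence ratio / Schedule: overnight compound exposure at 37 °C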
Tn6 DDE FP – inhibitors of Tn6 peptide binding to fibrin DD(E), primary screen, biochemical, fluorescence polarization, human fibrin, Tn6 probe. Fibrinogen beta chain (Homo sapiens), P02675. Fibrin DD(E) TRITC-Tn6 fluorescence polarization displacement. inhibition, % at 8.3 µM. actives 0.21% (n = 370,000). AID 720509, 2013;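 active = inhibition above a per-campaign cutoff: mean of compounds within control limits plus 3 SD, cut at about 15% in these data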;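 note: 0% = median of all compound wells on the plate and 100% = blocking peptide control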
SKN-1 block – suppressors of acrylamide-induced Pgst-4::GFP reporter in worms, primary screen, SKN-1 inhibitor project, whole organism, uHTS, GFP/RFP fluorescence ratio, strain VP596; C. elegans VP596 Pgst-4::GFP/RFP ratio, 24 h; inhibition, % at 21.8 µM; actives 0.49% (n = 360,000); AID 624304, 2012;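 active = interference check ratio from 0.5 to 1.5 plus GFP to RFP signal ratio inhibition reaching or exceeding a fixed threshold, cut at about 30% in these data, passing the limit was not always enough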
Tn6 DDE ctr – DD(E)-Tn6 binding inhibition, counter-screen | shares compounds with Tn6 DDE FP | actives 2% (n = 680) | inhibition, % at 8.3 µM | Fibrin DD(E), TRITC-Tn6 fluorescence polarization displacement; 0% = median of compound wells, not DMSO;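 active = inhibition above the mean of test compounds lying between the control limits plus 3 SD of those, cut at about 14% in these data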;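 note: 0% = median of compound wells and 100% = wells with Aha-Tn7 blocking peptide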
DDE Tn6 confirm – inhibitors of Tn6 peptide binding to fibrin DD(E), confirmation, biochemical, fluorescence polarization, human fibrin, Tn6 probe | shares compounds with Tn6 DDE FP | FP displacement of TRITC-Tn6 peptide from DD(E); 0% = per-plate median of test wells | inhibition, % at 8.3 µM | actives 10% (n = 680);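 active = inhibition above the mean of compounds lying within the control limits plus 3 SD, cut at about 16% in these data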;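 note: 100% = high control wells holding a competing inhibitor peptide at 10 µM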
The depositor's hits bear a star; · = no result shown.

SMILES	DDE Tn7 FP inh	MT1-MMP act inh	Tn6 DDE FP	SKN-1 block	Tn6 DDE ctr	DDE Tn6 confirm
O=C(COC(=O)c1ccccc1NC(=O)c1ccccc1)c1cccc([N+](=O)[O-])c1	3.0	0.1	16.8*	4.7	2.9	5.2
Cn1cccc1/C=C1\SC(=S)N(NC(=O)c2ccc(F)cc2)C1=O	-13.3	-1.5	1.3	22.2	·	·
COc1ccccc1CNc1ncnc2cc(Cl)ccc12	10.5	-0.9	3.0	5.0	·	·
CCN(CC)c1ccc(/C=c2\sc3nc4ccccc4n3c2=O)c(O)c1	4.0	-49.8	17.9*	45.3*	1.0	8.2
CC(=O)Nc1nc2cc3c(cc2s1)OCO3	5.4	-0.5	15.5*	9.6	3.8	3.9
O=C(N[C@H](C(=O)N1CCC[C@H]1C(=O)NCCc1ccccc1Cl)C1CCCCC1)c1ccc(Cl)c(Cl)c1	1.0	·	-6.2	·	·	·
O=C(C1CCN(S(=O)(=O)c2ccccc2)CC1)N1CCN(c2ccccc2)CC1	6.2	0.5	15.4*	-4.8	-1.0	-1.2
CN(C)Cc1csc(Nc2ccc(C(F)(F)F)cn2)n1	7.8	0.0	-10.1	12.4	·	·
CCN(CC)c1nc2ccccc2n2cnnc12	7.6	·	-3.4	31.7	·	·
CN1C(=O)c2cc(NS(=O)(=O)c3ccc(F)cc3)ccc2OC[C@H]2O[C@@H](CC(=O)NCC(F)(F)F)CC[C@@H]21	-6.3	·	-6.3	·	·	·
COc1cc2sc3cc(NCc4ccc5c(c4)OCO5)ccc3c(=O)c2cc1OC	-5.4	5.2	-13.3	11.5	·	·
COc1ccc(CNc2ncnc3cc(Cl)ccc23)cc1OC	2.8	-3.3	15.8*	-2.1	-9.3	-5.9
COC(=O)C1=C(N)Oc2cc(N(C)C)ccc2C1c1ccccc1OC (stereo not given)	6.8	-23.8	36.2*	0.0	7.3	-8.6
CCC(c1nnnn1Cc1ccc2c(c1)OCO2)N1CCN(c2ccccc2)CC1 (stereo not given)	-4.3	-6.8	-4.5	-2.2	·	·
COc1ccc([C@H]2N[C@]3(CCCN(Cc4ccccc4)C3=O)[C@H]3C(=O)N(Cc4ccccc4)C(=O)[C@@H]23)cc1	-3.1	-0.5	-5.6	3.0	·	·
CCOc1ccc(NC(=O)C(CC)NC(=O)c2ccccc2CO)cc1 (stereo not given)	0.8	1.6	19.9*	-18.9	-3.1	-6.4
COc1ccc2c(c1)CN1C(=O)N(C3CCCC3)S(=O)(=O)CC21 (stereo not given)	2.4	·	7.9	·	·	·
COc1cc(C=Nn2c(-c3cc(-c4ccccc4)n[nH]3)n[nH]c2=S)ccc1OC(C)=O	-5.9	·	-2.2	·	·	·
Cc1cc(NC(=O)CSc2ccc(-c3nc4cc(C)c(C)cc4[nH]3)cn2)no1	·	-1.1	·	10.9	·	·
CO/N=C(\CCC(=O)O)c1cccs1	5.5	-1.4	16.2*	-0.3	0.2	-3.8
O=C(Nc1ccon1)Nc1cccc(Cl)c1Cl	0.8	0.2	-1.0	33.6	·	·
Cc1ccc(-c2csc3nc4cc(C(=O)NC5CCC(O)CC5)ccc4c(=O)n23)cc1 (stereo not given)	-1.6	0.1	17.3*	2.7	-7.0	-13.7
CC(=O)NCc1ccc(S(=O)(=O)NC(C(=O)O)C(C)C)cc1 (stereo not given)	8.5	-1.4	16.0*	-0.8	-5.7	-10.0
Cc1cccc(-c2cccc3c4c([nH]c23)[C@@H]2C[C@H](N(C)C(=O)Nc3ccccc3)[C@H]([C@H](C)O)CN2CC4)c1	-13.6	·	-5.9	·	·	·
CCOc1cc(CNCC(C)C)cc(Cl)c1OCc1ccccc1	4.8	-1.9	-3.0	19.5	·	·
SMILES	DDE Tn7 FP inh	MT1-MMP act inh	Tn6 DDE FP	SKN-1 block	Tn6 DDE ctr	DDE Tn6 confirm
CCOc1ccc(S(=O)(=O)N(CC(=O)NCc2cccnc2)c2ccc(F)cc2)cc1	2.9	2.6	18.1*	-2.8	-2.7	-3.2
CCCS(=O)(=O)NC(=O)C1(C)CCN(C(=O)c2cccc(OC(F)(F)F)c2)C1 (stereo not given)	4.2	3.8	15.3*	-8.0	-7.7	-8.1
CCCCC(=O)OCC(=O)Nc1ccc(C)c(F)c1	-10.6	2.4	1.1	17.2	·	·
COC(=O)[C@]12C[C@H](CC(=O)NCc3cccc(C(F)(F)F)c3)C(=O)N(CCC3=CCCCC3)C1=C[C@H](COCc1ccccc1)O[C@@H]2C	-2.0	·	-1.8	·	·	·
C[C@@H]1CN([C@H](C)CO)C(=O)c2cc(NC(=O)Nc3ccc(C(F)(F)F)cc3)ccc2O[C@H]1CN(C)S(=O)(=O)c1cccs1	2.2	-3.2	54.3*	2.9	-1.6	9.2
C[C@H](CO)N1C[C@H](C)[C@@H](CN(C)S(=O)(=O)c2ccc(F)cc2)Oc2ccc(NC(=O)Nc3ccc(C(F)(F)F)cc3)cc2C1=O	0.2	5.0	41.5*	11.5	4.8	4.1
C[C@@H]1CN([C@@H](C)CO)C(=O)Cc2cc(NC(=O)Nc3ccc(C(F)(F)F)cc3)ccc2O[C@@H]1CN(C)S(=O)(=O)c1ccc(Cl)cc1	-0.3	8.4	32.2*	-2.1	0.1	11.8
COc1ccc(C2C3=C(N=C4SCC(=O)N42)c2ccccc2CC3)cc1 (stereo not given)	5.6	-9.0	2.3	9.5	·	·
COc1ccc(-c2nc(-c3ccncc3)no2)cc1	-3.3	3.2	3.3	17.3	·	·
O=C(CN1CCN(S(=O)(=O)c2ccc(Br)cc2)CC1)Nc1ccc(F)cc1	-4.3	-2.4	1.3	5.2	·	·
O=C(/C=C(\Nc1ccc(Cl)c(Cl)c1)c1ccccc1)c1ccccc1	-1.6	·	-1.6	·	·	·
CCN(Cc1ccncc1)C(=O)C(CO)c1ccccc1 (stereo not given)	2.6	1.0	20.2*	-1.8	3.2	-8.0
Cc1cccc(-c2cc(N3CCCN(C)CC3)n3nccc3n2)c1	2.9	11.4	16.2*	65.1	-0.4	8.3
COc1ccc(C(=O)N(C)Cc2ccc(C)o2)cc1OC1CCN(C(C)=O)CC1	-5.2	1.2	16.1*	-10.7	8.6	5.6
Cc1ccccc1NS(=O)(=O)c1ccc(OCCNS(C)(=O)=O)cc1	1.1	-1.2	17.4*	-2.7	-7.7	-12.7
C[C@H](CO)N1C[C@H](C)[C@@H](CN(C)S(=O)(=O)c2cccs2)Oc2ccc(NC(=O)Nc3ccc(C(F)(F)F)cc3)cc2C1=O	9.8	7.7	51.4*	-0.1	2.3	1.2
